Results from ChEMBL document CHEMBL1142209, “Inhibition of Plasmodium falciparum choline kinase by hexadecyltrimethylammonium bromide: a possible antimalarial mechanism” (Antimicrob Agents Chemother, 2007).

How the values were obtained:
Plasmodium yoelii [1] = assay: Antimalarial activity against intraperitoneal inoculated Plasmodium yoelii N67 in Swiss mice (Mus musculus) at 20 mg/kg intraperitoneal dose on day 4; assay type: functional, organism-based; set-up: dose 20 mg/kg; conditions: N-67
Method in brief: (§1)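 P. yoelii N-67 in Swiss mice (22 ± 2 g, five per group), 1 × 10^5 parasitized RBC i.p. on day 0. Aqueous suspension given i.p. (0.20 ml) from 6 h post-inoculation, days 0–3. Day-4 parasitemia from Giemsa smears; % suppression = [(C − T)/C] × 100 on group means vs vehicle.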

Plasmodium falciparum [2] = assay: Inhibition of Plasmodium falciparum choline kinase
Method in brief: (§2)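 Purified recombinant PfCK (5 μg; Ni-NTA affinity plus gel filtration) incubated at 37°C for 45 min in 100 mM Tris-Cl pH 8.8, 5 mM ATP, 6 mM MgCl2, 250 μM [methyl-14C]choline (5.6 mCi/mmol). Stopped with Dowex-50W slurry; [14C]phosphocholine in supernatant counted by scintillation. DMSO control = 100%. Three experiments in triplicate.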

Plasmodium falciparum [3] = assay: Inhibition of phosphatidylcholine biosynthesis in Plasmodium falciparum NF54 as [methlyl-14C]choline uptake; assay type: functional, organism-based
Method in brief: (§3)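 NF-54 culture (15% parasitemia, 5% hematocrit) treated 1 h at 37°C (90% N2, 5% CO2) and washed. Labelled 4 h with 40 μM [methyl-14C]choline (5.6 mCi/mmol). Cells lysed in 5% TCA with freeze-thaw; phosphatidylcholine counted in pellet. Ether-extracted supernatant split on Dowex-50W: phosphocholine unbound, free choline eluted with 1 N HCl. Compared with DMSO control.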

Plasmodium falciparum [4] = assay: Inhibition of Plasmodium falciparum choline kinase at 50 uM in presence of 100 uM ATP
Plasmodium falciparum [5] = assay: Inhibition of Plasmodium falciparum choline kinase at 100 uM; method in brief: as §2
Plasmodium falciparum [6] = assay: Inhibition of Plasmodium falciparum NF54 as [3H]hypoxanthine uptake at 10 uM; assay type: functional, organism-based
Method in brief: (§4)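 Asynchronous P. falciparum NF-54 in human B+ erythrocytes (1% hematocrit, 0.5–0.7% parasitemia) exposed to compound (DMSO stock diluted in RPMI) for 48 h. Then washed and pulsed 48 h with [3H]hypoxanthine 0.7 μCi/well. Harvested on glass-fibre filters and counted by scintillation. % inhibition vs DMSO control; three experiments in triplicate.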

Plasmodium falciparum [7] = assay: Inhibition of Plasmodium falciparum NF54 as [3H]hypoxanthine uptake at 20 uM; assay type: functional, organism-based; method in brief: as §4
Plasmodium falciparum [8] = assay: Inhibition of Plasmodium falciparum NF54 trophozoite at 10 uM; assay type: functional, organism-based
Method in brief: (§5)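 Sorbitol-synchronized NF-54 at 0.5% ring parasitemia, 1% hematocrit. Rings (0 h), trophozoites (24 h) or schizonts (36 h) exposed 8 h in CRPMI, then washed out. [3H]hypoxanthine (0.7 μCi/well) added at 24, 48 or 60 h respectively; harvest at 72 h and scintillation count. Read against stage-matched DMSO control; three experiments in triplicate.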

Plasmodium falciparum [9] = assay: Growth inhibition of schizont Plasmodium falciparum NF54 at 10 uM; assay type: functional, organism-based; method in brief: as §5
Plasmodium falciparum [10] = assay: Inhibition of Plasmodium falciparum NF54 ring stage at 30 uM; assay type: functional, organism-based; method in brief: as §5
Plasmodium falciparum [11] = assay: Inhibition of choline kinase in Plasmodium falciparum NF54 assessed as incorporation of [methlyl-14C]choline into phosphocholine at 10 uM; method in brief: as §3
Plasmodium falciparum [12] = assay: Inhibition of phosphocholine biosynthesis in Plasmodium falciparum NF54 as intracellular free choline at 10 uM; assay type: functional, organism-based; method in brief: as §3
Plasmodium yoelii [13] = assay: Antimalarial activity against intravenously inoculated Plasmodium yoelii N67 in Swiss mice (Mus musculus) at 5 mg/kg intraperitoneal dose on day 4; assay type: functional, organism-based; set-up: dose 5 mg/kg; conditions: N-67
Method in brief: (§6)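 P. yoelii N-67 in Swiss mice (22 ± 2 g, five per group), 1 × 10^4 parasitized RBC i.v. on day 0. Aqueous suspension given i.p. (0.20 ml) from 6 h post-inoculation, days 0–3. Day-4 parasitemia from Giemsa smears; % suppression = [(C − T)/C] × 100 on group means vs vehicle.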

Plasmodium yoelii [14] = assay: Antimalarial activity against intravenously inoculated Plasmodium yoelii N67 in Swiss mice (Mus musculus) at 10 mg/kg intraperitoneal dose on day 4; assay type: functional, organism-based; set-up: dose 10 mg/kg; conditions: N-67; method in brief: as §6
Plasmodium yoelii [15] = assay: Antimalarial activity at day 4 against intravenously inoculated Plasmodium yoelii N67 in Swiss mice (Mus musculus) at 20 mg/kg intraperitoneal dose; assay type: functional, organism-based; set-up: dose 20 mg/kg; conditions: N-67; method in brief: as §6
Plasmodium yoelii [16] = assay: Antimalarial activity against intraperitoneal inoculated Plasmodium yoelii N67 in Swiss mice (Mus musculus) at 5 mg/kg intraperitoneal dose on day 4; assay type: functional, organism-based; set-up: dose 5 mg/kg; conditions: N-67; method in brief: as §1
Plasmodium yoelii [17] = assay: Antimalarial activity against intraperitoneal inoculated Plasmodium yoelii N67 in Swiss mice (Mus musculus) at 10 mg/kg intraperitoneal dose on day 4; assay type: functional, organism-based; set-up: dose 10 mg/kg; conditions: N-67; method in brief: as §1
Plasmodium falciparum [18] = assay: Inhibition of Plasmodium falciparum choline kinase at 50 uM in presence of 250 uM ATP
Plasmodium falciparum [19] = assay: Inhibition of Plasmodium falciparum choline kinase at 150 uM in presence of 250 uM ATP
Plasmodium falciparum [20] = assay: Inhibition of Plasmodium falciparum choline kinase at 150 uM in presence of 100 uM ATP

Molecule | Activity (Plasmodium yoelii [1]) [%] | Activity (Plasmodium falciparum [2]) | Activity (Plasmodium falciparum [3]) | inhibition (Plasmodium falciparum [4]) [%] | inhibition (Plasmodium falciparum [5]) [%] | inhibition (Plasmodium falciparum [6]) [%] | inhibition (Plasmodium falciparum [7]) [%] | inhibition (Plasmodium falciparum [8]) [%] | inhibition (Plasmodium falciparum [9]) [%] | inhibition (Plasmodium falciparum [10]) [%] | inhibition (Plasmodium falciparum [11]) [%] | inhibition (Plasmodium falciparum [12]) [%] | Activity (Plasmodium yoelii [13]) [%] | Activity (Plasmodium yoelii [14]) [%] | Activity (Plasmodium yoelii [15]) [%] | Activity (Plasmodium yoelii [16]) [%] | Activity (Plasmodium yoelii [17]) [%] | inhibition (Plasmodium falciparum [18]) [%] | inhibition (Plasmodium falciparum [19]) [%] | inhibition (Plasmodium falciparum [20]) [%]
hexadecyltrimethylammonium bromide | 77.2 | Dose-dependent effect | Dose-dependent effect | 60 | 60 | 62 | 81 | 62 | 51 | 33.3 | 57 | 42 | 48.7 | 64.2 | 83.7 | 36.8 | 52.4 |  |  | 
C[N+]1(C)CCOC(O)(c2ccc(-c3ccc(C4(O)C[N+](C)(C)CCO4)cc3)cc2)C1 (stereo unspecified) |  |  |  | 16 |  |  |  |  |  |  |  |  |  |  |  |  |  | 16 | 18 | 18
